b-catenin transl: modulators of beta-catenin nuclear translocation, primary screen, imaging, HeLa cells, immunofluorescence, high-content | AID 1665, 2009 | nuclear translocation activity, % at 5 µM | 0.3% of 190,000 active;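 active = nuclear translocation activity above 50% at 5 µM, with a well cell count of 50 or more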;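 also: per-cell ratio of nuclear to cytoplasmic median beta-catenin stain intensity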
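Technique: fluorescence imaging of beta-catenin antibody stain plus DAPI / Material: human HeLa cell line / Incubation: compound treatment 24 h, 37°C, 5% CO2 / Read-out basis: % activation of per-cell nuclear versus cytoplasmic median beta-catenin signal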
IEC-6 cytotox: cytotoxicity in IEC-6 intestinal epithelial cells, primary screen, cytotoxicity control for KLF5 inhibitor project, cell-based, luminescence | inhibition, % at 5 µM | 0.78% of 290,000 active | IEC-6 cytotoxicity, luminescence viability; in the data active = inhibition above about 22%
KLF5 inh: KLF5 expression inhibitors, primary screen, DLD-1 cells, luminescence | 0.23% of 290,000 active | DLD-1 KLF5 promoter-luciferase reporter | inhibition, % at 5 µM;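 active = inhibition above a per-plate limit of that plate's mean compound inhibition plus 3 SD, cut at about 60% in these data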;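 also: higher means less KLF5 promoter-driven luciferase light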
Ba/F3 V617F tox: reduced viability of JAK2V617F-dependent Ba/F3 cells, primary screen, JAK2V617F inhibitor project, cell-based, Ba/F3 EpoR-JAK2V617F, luminescence; ATP luminescence; inhibition, % at 5.6 µM; 1.1% of 220,000 active; AID 1446, 2008;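 active = inhibition above the campaign mean plus 3 SD over all tested compounds, cut at about 24% in these data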;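 also: cytokine-independent growth of Ba/F3 cells driven by EpoR plus mutant JAK2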
MT stabilize HCS: microtubule stabilizers in HeLa cells, primary screen, imaging, high-content imaging; HeLa tubulin immunostaining HCS, 24 h; share of cells brighter than vehicle mean+2SD; % tubulin-high responders, % at 10 µM; 0.83% of 200,000 active; AID 2205, 2009;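 active = plate Z-score above 3 for both tubulin-high and condensed-nucleus cell shares, with cell loss under 80%, at 10 µM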;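 also: anti alpha tubulin signal scored within the nucleus-defined area of each cell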
BaF3 parental: parental Ba/F3 cell viability inhibition, counter-screen for JAK2V617F inhibitor project, murine pro-B, CellTiter-Glo luminescence | inhibition, % at 5.6 µM | 1.1% of 220,000 active | CellTiter-Glo ATP luminescence | AID 1486, 2009;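 active = inhibition above a per-campaign cutoff, the mean inhibition of all tested compounds plus 3 SD, cut at about 27% in these data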
Hits are given with their value; . = inactive; / = not tested or not shown. In the library only some 2.1% were active in any assay of this set; here they are far more common.

SMILES	b-catenin transl	IEC-6 cytotox	KLF5 inh	Ba/F3 V617F tox	MT stabilize HCS	BaF3 parental
COc1ccc(N=CC2=C(O)CC(c3ccccc3)CC2=O)c(OC)c1 (centres undefined)	/	.	.	.	27.1	.
CC(Nc1ccccc1)C(=O)Nc1ccc(F)cc1 (centres undefined)	/	.	.	.	.	.
Cc1cccc(C)c1OCC(=O)N/N=C/c1ccc2c(c1)OCO2	82.1	.	.	.	32.1	.
COc1ccc(-n2cc(-c3ccccc3)[n+]3c2CCCCC3)cc1	.	.	.	72	.	59
O=C1NC(=Nc2ccc(O)cc2)S/C1=C\C=C\c1ccco1	.	.	.	75	/	61
CC[N+]1(CC)CC2=Cc3c(ccc4ccccc34)C(C)C2C1 (centres undefined)	.	.	.	62.8	/	54.0
O=C(c1ccc(Br)s1)N1CCN(c2ccccn2)CC1	/	.	.	/	/	/
Cc1ccc(S(=O)(=O)n2[nH]c(=O)cc2NC(=O)c2cccs2)cc1	.	.	.	26	.	35
CCOC(=O)N1CCN(C(=S)NC)CC1	/	.	.	.	.	.
Cc1ccc(C(=O)Nc2ccc(N3CCN(C)CC3)cc2)cc1C	/	.	.	/	/	/
Nc1[nH]nc2nc3ccccc3cc12	.	.	.	.	.	.
O=C(COC(=O)c1ccc(NS(=O)(=O)c2cccs2)cc1)NCc1ccco1	110.8	.	.	.	/	.
Cc1nn(-c2ccc(F)cc2)c(Cl)c1/C=C1\C(=O)Nc2ccccc21	.	.	.	.	22	.
Cc1ccc(NC(=S)N2CCN(C(=O)C3CCCO3)CC2)cc1 (centres undefined)	.	.	.	.	.	.
CCn1c(=O)c(C(=O)CN2CCN(S(=O)(=O)c3cc(C)ccc3C)CC2)c(N)n(Cc2ccccc2)c1=O	.	.	.	.	.	.
CC1Cc2ccccc2N1C(=O)c1ccc2nccnc2c1 (centres undefined)	/	.	.	/	/	/
CCc1nc(N2CCN(Cc3ccc4c(c3)OCO4)CC2)c2oc3ccccc3c2n1	115.5	.	.	.	48.2	.
Cn1ncc(Br)c1NC(=O)Nc1ccc(OC(F)(F)F)cc1	.	.	.	.	/	32
CCCS(=O)(=O)N1CCCC(c2nc(-c3ccc(OC)cc3)no2)C1 (centres undefined)	.	.	.	.	.	.
COc1ccccc1-n1c(SCC(=O)Nc2ccc(NC(C)=O)cc2)nc2c([nH]c3ccccc32)c1=O	/	.	.	/	/	/
O=C(CCn1c(=O)oc2ccccc21)Nc1cccc(Br)c1	/	.	.	/	/	/
COc1ccc(-c2nc(SCC(=O)Nc3nccs3)c(-c3ccc(Cl)cc3)[nH]2)cc1	.	.	.	.	15	.
C/C(=N\NC(=O)CN(c1ccccc1)S(C)(=O)=O)c1ccccc1O	.	.	.	.	.	.
CCOC(=O)NN=C1CCC(c2ccccc2)CC1 (centres undefined)	/	.	.	/	/	/
Cc1cc(N2CCN(Cc3cn(C)nc3-c3ccccc3F)CC2)cc(C)n1	69.1	28.1	.	.	20.8	.
SMILES	b-catenin transl	IEC-6 cytotox	KLF5 inh	Ba/F3 V617F tox	MT stabilize HCS	BaF3 parental
COc1ccc(/C=C(/NC(=O)c2ccccc2)c2nc3ccc(Cl)cc3[nH]2)cc1OC	.	.	.	.	.	.
O=C(O)COCC(=O)N1CCc2c([nH]c3ccccc23)C1C(F)(F)F (centres undefined)	/	.	.	/	/	/
Cn1cccc1/C=N/NC(=O)c1cc(-c2cccs2)nc2ccccc12	.	.	.	.	17	.
C=CCN(C(=O)c1ccccc1)c1ccc(OC)cc1	.	.	.	.	43.3	.
CC(NCc1ccccc1)C1COc2ccccc2O1 (centres undefined)	/	.	.	.	.	.
CC[n+]1c(/C=C/c2c[nH]c3ccccc23)ccc2cc(C)ccc21	.	.	.	91	80	79
Cc1ccc(C(=O)CSc2nnc(-c3snnc3C)n2C2CC2)cc1	.	.	.	.	/	.
O=C(OCc1cnc(Cl)s1)c1ccccc1Cl	/	.	.	.	.	.
CC1(C)C/C(=N\NC(=S)Nc2ccccc2F)c2cc(O)ccc2O1	.	.	.	.	.	.
Nc1c2c(=O)oc(-c3ccccc3)cc2nn1-c1ccccc1	/	.	.	.	29	.
COc1ccc(-c2nc(C#N)c(NC(C)c3ccccc3)o2)cc1OC (centres undefined)	.	.	.	.	.	.
CCNC(=O)C1Cc2cc(S(=O)(=O)N3CCCC3)ccc2N1C(C)=O (centres undefined)	/	.	.	/	/	/
CC1CCCCN1C(=O)c1cccc(NC(=O)c2ccccc2)c1 (centres undefined)	.	.	.	.	.	.
Cc1nnc(NC(=O)CSc2nccn2Cc2ccccc2)s1	/	.	.	/	/	/
Cc1cccc(NS(=O)(=O)c2cnc[nH]2)c1	.	.	.	.	.	92.8
O=C(Nc1ccc(Cl)cc1)Nc1csc([N+](=O)[O-])c1	.	.	.	30	/	72
CC(C)N(Cc1cnn(C)c1)Cc1nc(-c2ccc(Cl)cc2)no1	.	.	.	.	.	.
O=C(Oc1cccc(OC(=O)c2ccco2)c1)c1ccco1	/	.	.	/	/	/
COc1ccc(-c2nnc3n2N=C(C)CS3)cc1	.	.	.	.	.	.
FC(F)(F)c1cccc(NC(=S)N(CCCN2CCCC2)Cc2cccn2Cc2ccc(Cl)cc2)c1	.	.	.	.	76	.
CCc1nc(Nc2ccncc2)c2oc3ccccc3c2n1	.	.	.	.	.	29.4
CC(Oc1ccc(Cl)cc1)C(=O)Nc1ccccc1C(=O)N1CCOCC1 (centres undefined)	/	.	.	/	/	/
CCNc1ccc(Br)cc(C(=O)/C=C/c2ccc(Cl)cc2)c1=O	.	.	.	.	16	.
CC[n+]1c(/C=C/c2cc([N+](=O)[O-])ccc2O)ccc2ccccc21	/	.	.	/	/	/
Cc1cccc(Nc2nc(-c3ccc4c(c3)OCCO4)cs2)c1	.	.	.	.	18	.
CC(=O)N(Cc1ccc(Br)cc1)c1cccc(C)c1C	51.8	.	.	.	.	.
C[n+]1c2n(c3ccccc31)N=C(c1ccc(Cl)cc1)CS2	.	.	.	78.1	.	67.3
CN(Cc1ccccc1)S(=O)(=O)c1ccc(NC(=S)NC(=O)C2CCCC2)cc1	.	.	.	.	28	.

Source: PubChem BioAssay (several laboratories)
